These results are taken from article PMC7157925 (Steroids, 2003).

Experiment [1] relates to endothelin-converting enzyme. The settings on record: ref [20]; cited from earlier work.
The next experiment has as its system HSV-2. The experiment is described as follows: Virucidal assay. Also on record: species or system herpes simplex virus type 2. The following applies: HSV-2 suspension incubated with compound 1 h at 37 °C. The procedure, abridged: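 HSV-2 strain G suspension (4×10^5 PFU) mixed with an equal volume of maintenance medium (MEM, 1.5% bovine serum), with or without various concentrations of test compound, 1 h at 37 °C. Samples then diluted in cold maintenance medium, and residual infectivity titrated by plaque formation on Vero cells. Compound stock 10 mg/ml in DMSO, filter-sterilized. VC50 is the concentration inactivating virions by 50%.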

The subject of another experiment is HSV-2 strain G. The experiment is described as follows: Antiviral assay, reduction of virus plaque formation in Vero cells. The experiment is classed as cell-based, herpes simplex virus type 2. The settings on record: at a concentration up to 50 μg/ml.

Molecules are shown by their SMILES.

For the compound `C=CCCC[C@@H](C)[C@H]1CC[C@H]2[C@@H]3CC[C@H]4C[C@H](OS(=O)(=O)O)[C@@H](OS(=O)(=O)O)C[C@]4(C)[C@H]3CC[C@]12C` [Compound 19, Halistanol disulfate B], the “Activity in the endothelin-converting enzyme assay” value in experiment [1] is recorded as “active”. On to `CC(C)CCC[C@@H](C)[C@H]1CC[C@H]2[C@@H]3CC[C@H]4C[C@H](O)[C@@H](O)C[C@]4(C)[C@H]3CC[C@]12C` [Compound 5, 2β,3α-Dihydroxy-5α-cholestane], for which the “VC50, concentration required to inactivate virus by 50%±S.D.” value with HSV-2 was > 100 µg/mL. For the same compound, the “Activity against HSV-2” value in the experiment with HSV-2 strain G is recorded as “not active”.
